Laboratory results as given in ChEMBL document CHEMBL1125096, “Synthesis and antitumor activity of 9-[(carbamoyloxy)alkyl]anthracyclines: a novel class of anthracycline derivatives” (1990).

Key:
Type in all cases: functional, Mus musculus
L1210 (1565) [1] = test: Antitumor activity against L-1210 leukemia cell line in BDF1 mice after injecting 0.25 mg/kg intraperitoneal dose
In short: (§1)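 Female BDF1 mice, five per dose group, inoculated ip with 10^5 viable L-1210 ascites cells. Dosing started the same day: ip, daily, five times a week for 4 weeks or until death. Vehicle was aqueous solution, or propylene glycol suspension if insoluble. Efficacy is expressed as T/C, the ratio of mean survival time of treated to untreated control mice. Survivors at 4 weeks counted as long-term.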

L1210 (1565) [2] = test: Antitumor activity against L-1210 leukemia cell line in BDF1 mice after injecting 2 mg/kg intraperitoneal dose; in short: as §1
L1210 (1565) [3] = test: Antitumor activity against L-1210 leukemia cell line in BDF1 mice after injecting 0.125 mg/kg intraperitoneal dose; in short: as §1
L1210 (1565) [4] = test: Antitumor activity against L-1210 leukemia cell line in BDF1 mice after injecting 0.05 mg/kg intraperitoneal dose; in short: as §1
L1210 (1565) [5] = test: Antitumor activity against L-1210 leukemia cell line in BDF1 mice after injecting 1 mg/kg intraperitoneal dose; in short: as §1
L1210 (1565) [6] = test: Antitumor activity against L-1210 leukemia cell line in BDF1 mice after injecting 16 mg/kg intraperitoneal dose; in short: as §1
L1210 (1565) [7] = test: Antitumor activity against L-1210 leukemia cell line in BDF1 mice after injecting 4 mg/kg intraperitoneal dose; in short: as §1
L1210 (1565) [8] = test: Antitumor activity against L-1210 leukemia cell line in BDF1 mice after injecting 0.5 mg/kg intraperitoneal dose; in short: as §1

SMILES: C[C@@H]1OC(O[C@H]2C[C@](O)([C@@H](C)OC(=O)Nc3ccccc3)Cc3c(O)c4c(c(O)c32)C(=O)c2ccccc2C4=O)C[C@H](N)[C@@H]1O.Cl (some centres undefined)
- T/C (L1210 (1565) [1]): 420%

SMILES: C[C@H]1C[C@H](N)C[C@H](O[C@H]2C[C@](O)(COC(=O)Nc3ccccc3)Cc3c(O)c4c(c(O)c32)C(=O)c2ccccc2C4=O)O1.Cl
- T/C (L1210 (1565) [2]): 500%

SMILES: C[C@@H]1OC(O[C@H]2C[C@](O)([C@H](C)OC(=O)Nc3ccccc3)Cc3c(O)c4c(c(O)c32)C(=O)c2ccccc2C4=O)C[C@H](N)[C@H]1O.Cl (some centres undefined)
- T/C (L1210 (1565) [3]): 400%

SMILES: CC(=O)[C@]1(O)Cc2c(O)c3c(c(O)c2[C@@H](O[C@H]2C[C@@H](N)[C@H](O)[C@H](C)O2)C1)C(=O)c1ccccc1C3=O.Cl
- T/C (L1210 (1565) [4]): 230%

SMILES: CC1OC(O[C@H]2C[C@](O)([C@@H](C)OC(=O)Nc3ccccc3)Cc3c(O)c4c(c(O)c32)C(=O)c2ccccc2C4=O)CC(N)C1O.Cl (some centres undefined)
- T/C (L1210 (1565) [5]): 280%

SMILES: CC1OC(O[C@H]2C[C@](O)(COC(=O)Nc3ccccc3)Cc3c(O)c4c(c(O)c32)C(=O)c2ccccc2C4=O)CC(N)C1OCc1ccccc1.Cl (some centres undefined)
- T/C (L1210 (1565) [6]): 470%

SMILES: CC1OC(O[C@H]2C[C@](O)(COC(=O)Nc3ccc([N+](=O)[O-])cc3)Cc3c(O)c4c(c(O)c32)C(=O)c2ccccc2C4=O)CC(N)C1O.Cl (some centres undefined)
- T/C (L1210 (1565) [7]): 210%

SMILES: COc1ccc(NC(=O)OC[C@]2(O)Cc3c(O)c4c(c(O)c3[C@@H](OC3CC(N)C(O)C(C)O3)C2)C(=O)c2ccccc2C4=O)cc1.Cl (some centres undefined)
- T/C (L1210 (1565) [2]): 230%

SMILES: CNC(=O)OC[C@]1(O)Cc2c(O)c3c(c(O)c2[C@@H](OC2CC(N)C(O)C(C)O2)C1)C(=O)c1ccccc1C3=O.Cl (some centres undefined)
- T/C (L1210 (1565) [7]): 280%

SMILES: CC1OC(O[C@H]2C[C@](O)(COC(=O)Nc3ccc(Cl)cc3)Cc3c(O)c4c(c(O)c32)C(=O)c2ccccc2C4=O)CC(N)C1O.Cl (some centres undefined)
- T/C (L1210 (1565) [2]): 370%

SMILES: C[C@@H]1O[C@@H](O[C@H]2C[C@](O)(COC(=O)Nc3ccccc3)Cc3c(O)c4c(c(O)c32)C(=O)c2ccccc2C4=O)C[C@@H](N)[C@@H]1O.Cl (stereo in doubt; 8a)
- T/C (L1210 (1565) [2]; 2 mg/kg): 380%

SMILES: CO[C@H]1[C@H](N)C[C@H](O[C@H]2C[C@](O)(COC(=O)Nc3ccccc3)Cc3c(O)c4c(c(O)c32)C(=O)c2ccccc2C4=O)O[C@H]1C.Cl (stereo in doubt; 19)
- T/C (L1210 (1565) [2]; 2 mg/kg): 230%

SMILES: COc1cccc2c1C(=O)c1c(O)c3c(c(O)c1C2=O)C[C@@](O)(C(C)=O)C[C@@H]3O[C@H]1C[C@H](N)[C@H](O)[C@H](C)O1.Cl [DAUNORUBICIN HYDROCHLORIDE]
- T/C (L1210 (1565) [8]): 290%

SMILES: COc1cccc2c1C(=O)c1c(O)c3c(c(O)c1C2=O)C[C@@](O)(C(=O)CO)C[C@@H]3O[C@H]1C[C@H](N)[C@H](O)[C@H](C)O1.Cl [DOXORUBICIN HYDROCHLORIDE]
- T/C (L1210 (1565) [2]): 330%
